Measurements of several laboratories.
Compare with care: the assays were run in different laboratories.
CDK8: Cyclin-dependent kinase 8 (CDK8, Homo sapiens, UniProt P49336)
CDK8 with cyclin C: Cyclin-dependent kinase 8, with cyclin C (CDK8, Homo sapiens, UniProt P49336)

Compound	target	effect on	action	method	tested at	endpoint	value
Cn1c2c(Cl)c(Cl)ccc2c2cc(N)[nH]c(=O)c21	CDK8	thermal stability		DSF	10 µM	ΔTm	0.7 °C
COc1ccnn2ncc(-c3ccnc(N(C)C)n3)c12	CDK8	binding			1 µM	remaining binding	100%
O=C(Nc1cnn(-c2csc(C(=O)NC3COC3)c2)c1)Nc1ccccc1Cl	CDK8 with cyclin C	enzyme activity	inhibitor		5 µM	remaining activity	101%
Cn1c2c(c3ccc(Cl)c(Cl)c31)C(C#N)C1(CCNCC1)NC2=O (racemic)	CDK8	thermal stability		DSF	10 µM	ΔTm	2.2 °C
O=C(O)[C@H]1[C@H](Cn2nnc3ccccc3c2=O)CC[C@@H]1C(=O)c1ccc(OCCC2CCOCC2)cc1	CDK8	cell-free assay		competition with immobilised ligand	1 µM	remaining binding	100%
CCOc1cc(-c2nncn2C)ccc1Nc1ncc2cc(C)nc(NCC(C)(C)C)c2n1	CDK8 with cyclin C	cell-free assay		TR-FRET	1 µM	inhibition	≤ 15%
CN1CCC2(CC1)NC(=O)c1c(c3ccc(Cl)c(Cl)c3n1C)C2C#N (racemic)	CDK8	thermal stability		DSF	10 µM	ΔTm	1.8 °C
CC(C)CC(=O)N1CCc2nc(-c3ccc(Br)cc3)nc(N(C)Cc3ccccc3)c2C1	CDK8	cell-free assay		competition with immobilised ligand	0.1 µM	remaining binding	82%
CC(C)(C)c1nc2c(s1)c1nc(N)ncc1c1ccc(NS(=O)(=O)c3c(F)cccc3F)c(F)c12	CDK8 with cyclin C	enzyme activity	inhibitor	radiometric	1 µM	remaining activity	100%
Nc1ncnc2occ(-c3ccc(NC(=O)Nc4cc(C(F)(F)F)ccc4F)cc3)c12	CDK8	cell-free assay	inhibitor		20 µM	remaining signal	2%
C[C@H](c1ccnc(Nc2nc3ccc(-c4cc(N(C)C)ncn4)cc3[nH]2)c1)N1CCN(C(=O)CC(F)(F)F)CC1	CDK8	cell-free assay		competition with immobilised ligand	0.1 µM	remaining binding	96%
CN1CCN(C(=O)c2ccc3cc(CCNc4ccnc5ccc(C#N)cc45)ccc3c2)CC1	CDK8 with cyclin C	binding		TR-FRET		kon	878000 M⁻¹ s⁻¹
CCN1CCC2(CC1)NC(=O)c1c(c3ccc(Cl)c(Cl)c3n1C)C2C#N (racemic)	CDK8	thermal stability		DSF	10 µM	ΔTm	1.2 °C
Cc1c(NC(=O)c2cc(C(N)=O)nc3cc(F)ccc23)c(C(F)(F)F)nn1Cc1ccc(C(C)(C)C)cc1	CDK8	cell-free assay		competition with immobilised ligand	1 µM	remaining binding	100%
